Data: ChEMBL document CHEMBL3826940, “Amphipathicity Determines Different Cytotoxic Mechanisms of Lysine- or Arginine-Rich Cationic Hydrophobic Peptides in Cancer Cells” (J Med Chem, 2016)
One block for each compound: values may come before it. The source made the active and inactive calls. The rule behind the calls is not given here.

Key:
HeLa [1] = assay: Cytotoxicity against human HeLa cells assessed as cell viability after 24 hrs by MTT assay; assay type: functional, cell-based
Summary of the method: (§1)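 MTT viability assay. Cells were seeded at 1 × 10^4 cells/well in complete medium and grown 24 h. Medium was replaced with fresh medium containing peptide over a concentration series and incubated 24 h. MTT (5 mg/mL) was added for 4 h, formazan was dissolved in DMSO, and A490 was read. IC50 was derived from mean ± SD of three independent experiments.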

[2] = Cytotoxicity against human 293T cells assessed as cell viability after 24 hrs by MTT assay; assay type: cell-based, HEK-293T; summary of the method: as §1
[3] = Hemolytic activity in mouse RBC at 0.39 to 50 uM after 1 hr; assay type: ADME, cell-based; conditions: erythrocyte
Summary of the method: (§2)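 Heparinized fresh mouse blood: RBCs were washed three times in 0.9% saline and diluted to 4.0 × 10^8 cells/mL. Peptides at various concentrations were incubated with the RBCs 1 h at 37 °C. After centrifugation at 1000 rpm for 10 min, supernatant absorbance was read at 540 nm, with 1% Triton X-100 set as 100% hemolysis.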

MCF7 = assay: Cytotoxicity against human MCF7 cells assessed as cell viability after 24 hrs by MTT assay; assay type: functional, cell-based; summary of the method: as §1
HUVEC = assay: Cytotoxicity against HUVEC assessed as cell viability after 24 hrs by MTT assay; assay type: cell-based, Homo sapiens; summary of the method: as §1
[4] = Cytotoxicity against HLF assessed as cell viability after 24 hrs by MTT assay; design: species or system Homo sapiens; summary of the method: as §1
A549 = assay: Cytotoxicity against human A549 cells assessed as cell viability after 24 hrs by MTT assay; assay type: functional, cell-based; summary of the method: as §1
HeLa [5] = assay: Drug uptake in human HeLa cells at 5 uM after 15 mins using iridium dye labeled compound by confocal microscopic method; assay type: ADME, cell-based; conditions: 0.25 h
Summary of the method: (§3)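 Peptides were labelled at the N-terminal His with [Ir(ppy)2(H2O)2]OTf: 200 μM each, mixed 1:1 in PBS, 2 h at 37 °C in the dark. HeLa cells (1 × 10^5 per dish, grown 24 h) were exposed to 5 μM labelled peptide. Live-cell confocal images were taken at 0, 5 and 15 min (excitation 403 nm, emission 500–560 nm).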

[6] = Hemolytic activity in mouse RBC after 1 hr; assay type: ADME, cell-based, Erythrocyte; conditions: red blood cells; summary of the method: as §2
HeLa [7] = assay: Cytotoxicity against human HeLa cells assessed as cell mortality at 5 uM after 5 mins by Hoechst 33342/propidium iodide staining-based assay; assay type: functional
Summary of the method: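 HeLa cells treated with 5 μM peptide were co-stained with Hoechst 33342 (stains all nuclei) and propidium iodide (stains only membrane-compromised cells). Fluorescence imaging was done at time points up to 30 min.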

HeLa [8] = assay: Induction of morphological changes in human HeLa cells assessed as membrane leakage at 5 uM after 30 mins by microscopic method; assay type: functional, cell-based
Summary of the method: (§4)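 HeLa cells were co-incubated with 5 μM peptide for 30 min. Morphology was then examined under the microscope.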

HeLa [9] = assay: Induction of apoptosis in human HeLa cells assessed as caspase-3 activation at 5 uM measured up to 4 hrs by caspase-glo assay; assay type: functional, cell-based
Summary of the method: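 Cells in 96-well plates were exposed to 5 μM peptide for 5, 10, 15 or 30 min, or 1, 2, 3 or 4 h. Caspase-Glo 3/7 reagent was added, the plate shaken 30 s and incubated 2 h at room temperature, and luminescence was read.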

HeLa [10] = assay: Cytotoxicity against human HeLa cells assessed as lethality at 5 uM at 0 degC after 30 mins by MTT assay; assay type: functional, cell-based
Summary of the method: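 HeLa cells were incubated with peptide over a range of concentrations at 0 or 37 °C for 30 min. Lethality was then measured by MTT, with A490 read after DMSO solubilization.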

HeLa [11] = assay: Induction of morphological changes in human HeLa cells assessed as membrane fragmentation at 5 uM after 30 mins by microscopic method; assay type: functional, cell-based; summary of the method: as §4
HeLa [12] = assay: Cytotoxicity against human HeLa cells assessed as cell mortality at 5 uM after 5 mins by MTT assay; assay type: functional, cell-based
[13] = Drug uptake in plasma membrane of human HeLa cells at 5 uM after 2 to 30 mins using iridium dye labeled compound by confocal microscopic method; assay type: ADME, cell-based; summary of the method: as §3

Compound: H-HGGKLLKLLKLKKLLKL-NH2
- IC50 (HeLa [1]): 34.5 µM
- Activity ([2]; human, hek-293t): Non-toxic
- Activity [3]: Non-toxic
- Activity (MCF7): inactive
- Activity (HUVEC; human, huvec): Non-toxic
- Activity ([4]; human, hlf): Non-toxic
- Activity (A549): inactive

- Drug uptake (HeLa [5]): Active
Compound: CC(C)C[C@@H](NC(=O)[C@@H](CCCNC(=N)N)NC(=O)[C@@H](CC(C)C)NC(=O)[C@@H](CC(C)C)NC(=O)[C@@H](CCCNC(=N)N)NC(=O)[C@@H](CCCNC(=N)N)NC(=O)[C@@H](CC(C)C)NC(=O)[C@@H](CCCNC(=N)N)NC(=O)[C@@H](CC(C)C)NC(=O)[C@@H](CC(C)C)NC(=O)[C@@H](CCCNC(=N)N)NC(=O)[C@@H](CC(C)C)NC(=O)[C@@H](CC(C)C)NC(=O)[C@@H](CCCNC(=N)N)NC(=O)CNC(=O)CNC(=O)[C@H](N)Cc1cnc[nH]1)C(N)=O
- IC50 (HeLa [1]): 4.1 µM

Compound: H-HGGRLLRLLRRLLRLLR-NH2
- IC50 (HeLa [1]): 3.7 µM
- IC50 ([2]; Homo sapiens, HEK-293T): 9.6 µM
- IC50 (MCF7; MCF7, 24 h): 2500 nM
- HC50 at 1 h [6]: 2900 nM
- IC50 (HUVEC; Homo sapiens, HUVEC): 8.4 µM
- IC50 ([4]; Homo sapiens, HLF): 6.3 µM
- IC50 (A549; A549, 24 h): 4.3 µM
- Activity (HeLa [7]): Active
- Activity (HeLa [8]): Active
- Activity (HeLa [9]): inactive
- Activity (HeLa [10]): Active
- Activity (HeLa [11]): Active
- Activity (HeLa [12]): Active
- Drug uptake [13]: Active
